Reference: ChEMBL document CHEMBL2046281, “Pre-steady state kinetic analysis of cyclobutyl derivatives of 2'-deoxyadenosine 5'-triphosphate as inhibitors of HIV-1 reverse transcriptase” (Bioorg Med Chem Lett, 2012)

Tests used:
[1] = target: Human immunodeficiency virus type 1 reverse transcriptase (Human immunodeficiency virus 1, UniProt Q72547); assay: Binding affinity to wild type HIV1 reverse transcriptase by pre-steady state kinetics study
Outline: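 Pre-steady-state single-nucleotide incorporation by wild-type HIV-1 RT (250 nM active sites) into a radiolabeled DNA/DNA primer-template (50 nM) carrying the primer binding site and its complementary sequence. Reactions contained 10 mM MgCl2 and varied nucleotide concentrations. kpol and Kd were taken from the primer elongation data.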

[2] = target: Human immunodeficiency virus type 1 reverse transcriptase (Human immunodeficiency virus 1) (UniProt Q72547); assay: Inhibition of wild type HIV1 reverse transcriptase assessed as compound incorporation efficiency in presence of 50 nM primer template and 10 mM MgCl2 by pre-steady state kinetics study
Outline: (§1)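 Pre-steady-state single-nucleotide incorporation by HIV-1 RT (wild type or K65R), 250 nM active-site enzyme, elongating a radiolabeled DNA/DNA primer-template (50 nM) that carries the primer binding site and its complementary sequence. Reactions contained 10 mM MgCl2 and varied nucleotide concentrations. kpol and Kd were derived, and incorporation efficiency was reported in s-1 µM-1.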

[3] = test system: Human immunodeficiency virus type 1 reverse transcriptase (Human immunodeficiency virus 1), Q72547 [K65R]; assay: Inhibition of HIV1 reverse transcriptase K65R mutant assessed as compound incorporation efficiency in presence of 50 nM primer template and 10 mM MgCl2 by pre-steady state kinetics study; outline: as §1
[4] = target: Human immunodeficiency virus type 1 reverse transcriptase (Human immunodeficiency virus 1) (UniProt Q72547); assay: Discrimination index, ratio of incorporation efficiency of dATP to incorporation efficiency of compound for wild type HIV1 reverse transcriptase
[5] = test system: Human immunodeficiency virus type 1 reverse transcriptase (Human immunodeficiency virus 1), Q72547 [K65R]; assay: Discrimination index, ratio of incorporation efficiency of dATP to incorporation efficiency of compound for wild type HIV1 reverse transcriptase K65R mutant
[6] = target: Human immunodeficiency virus type 1 reverse transcriptase (Human immunodeficiency virus 1, UniProt Q72547, K65R); assay: Binding affinity to HIV1 reverse transcriptase K65R mutant by pre-steady state kinetics study; outline: as §1
[7] = target: Human immunodeficiency virus type 1 reverse transcriptase (Human immunodeficiency virus 1) (UniProt Q72547); assay: Binding affinity to wild type HIV1 reverse transcriptase assessed as compound incorporation in presence of 50 nM primer template and 10 mM MgCl2 by pre-steady state kinetics study; outline: as §1
[8] = test system: Human immunodeficiency virus type 1 reverse transcriptase (Human immunodeficiency virus 1), Q72547 [K65R]; assay: Binding affinity to HIV1 reverse transcriptase K65R mutant assessed as compound incorporation in presence of 50 nM primer template and 10 mM MgCl2 by pre-steady state kinetics study; outline: as §1

Row | Ratio [4] | Structure (SMILES) | Kd [1] [µM] | Activity [2] [s⁻¹ µM⁻¹] | Activity [3] [s⁻¹ µM⁻¹] | Ratio [5] | Kd [6] [µM] | K [7] [s⁻¹] | K [8] [s⁻¹]
1 | 386 | NC1=Nc2ncnc3c2c(cn3[C@H]2C[C@@H](COP(=O)(O)OP(=O)(O)OP(=O)(O)O)C2)C=C1 | 22.4 | 0.007 | – | – | – | 0.16 | –
2 | – | Nc1ncnc2c1ncn2[C@H]1C[C@H](O)[C@@H](COP(=O)(O)OP(=O)(O)OP(=O)(O)O)O1 | 4.6 | 2.7 | 0.61 | – | 6.6 | 12.3 | 4
3 | 245 | Nc1ncnc2c1ncn2[C@H]1C[C@@H](COP(=O)(O)OP(=O)(O)OP(=O)(O)O)C1 | 20.4 | 0.011 | – | – | – | 0.23 | –
4 | 519 | Nc1ncnc2c1ncn2[C@@H]1C[C@H](COP(=O)(O)OP(=O)(O)OP(=O)(O)O)[C@H]1F | 25.5 | 0.0052 | – | – | – | 0.13 | –

Row | Structure (SMILES) | Ratio [4] | Kd [1] [µM] | Activity [2] [s⁻¹ µM⁻¹] | Activity [3] [s⁻¹ µM⁻¹] | Ratio [5] | Kd [6] [µM] | K [7] [s⁻¹] | K [8] [s⁻¹]
5 | C[C@H](Cn1cnc2c(N)ncnc21)OCP(=O)(O)OP(=O)(O)OP(=O)(O)O | 56 | 16.5 | 0.048 | 0.005 | 122 | 29.1 | 0.79 | 0.15
6 | Nc1ncnc2c1ncn2[C@H]1C[C@@H](OCP(=O)(O)OP(=O)(O)OP(=O)(O)O)C1 | 13 | 6.5 | 0.21 | 0.015 | 41 | 4.7 | 1.3 | 0.07
